Experimental data from the RNAGym collection of RNA variant scans (doi:10.1126/science.aae0568).
Fewer inactive variants are shown than the library holds.

B1: tRNA (parent)
chain: GUUCCGUUGGCGUAAUGGUAACGCGUCUCCCUCCUAAGGAGAAGACUGCGGGUUCGAGUCCCGUACGGAACG

Variants of: B1
Assay: yeast fitness relative to wild type (ratio to wild type); higher = fitter; tRNA-Arg(CCU), competitive growth, 37 C, YPD
In short: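 Start and end populations of a pooled competition were compared by 100-nucleotide paired-end sequencing of gene amplicons. The Saccharomyces cerevisiae strains carried tRNA-Arg(CCU) gene variants at the native genomic locus, synthesised with a 3% per-site mutation rate at 69 sites, and competed in YPD at 37°C for 24 hours in six parallel replicates. Darwinian fitness relative to wild type was based on the change in genotype frequencies. Genotypes required ≥ 100 starting reads, and estimates < 0.5 were set to 0.5.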
For GUUCCGUUGGCGUAAUGGUAACGCGUCUCCCUCCUAAGGAGUAGACUGCGGGUUCGAGGCCCGUACGGAACG [A42U U59G], the yeast fitness was 0.75.
GUUCCGUUGGCGUAAUGGUAACGCGUCUCCCUCCUAAGGAGUAGACUGCAGGUUCGAGUCCCGUACGGAACG [A42U G50A] gave a yeast fitness of 0.743.
GUUCCGUUGGCGUAAUGGUAACGCGUCUCCCUCCUAAGGAGACGAAUCCGGGUUCGAGUCCCGUACGGAACG [A43C C46A G48C] gave a yeast fitness of 0.851.
GUUCCGUUGGCGUAAUGGUAACGCGUCUCCCUCCUAAGGAGACGGCUGCGGGUUCGAGUCCCGUACAGAACG [A43C A45G G67A] showed a yeast fitness of 0.659.
With GUUCCGUUGGCGUAAUGGUAACGCGUCUCCCUCCUAAGGAGACGACUGCGGGUUCGCGUCCCGUACGGAUCG [A43C A57C A70U] the yeast fitness was 0.53.
In the case of GUUCCGUUGGCGUAAUGGUAACGCGUCUCCCUCCUAAGGAGACGACUGUGGGUUGGAGUCCCGUACGGAACG [A43C C49U C55G], the yeast fitness is reported as 0.519.
Work on GUUCCGUUGGCGUAAUGGUAACGCGUCUCCCUCCUAAGGAGACGACUGCGGGUUCGAGUCCCGUACGGAACG [A43C] yielded a yeast fitness of 0.997.
With GUUCCGUUGGCGUAAUGGUAACGCGUCUCCCUCCUAAGGAGACGACUGCGGGUUCGAGUCCAGUACGGAACG [A43C C62A] the yeast fitness was 0.874.
GUUCCGUUGGCGUAAUGGUAACGCGUCUCCCUCCUAAGGAGUAGACUGCGGCUUCGAGUCCCGUACGGAGCG [A42U G52C A70G] showed a yeast fitness of 0.521.
For GUUCCGUUGGCGUAAUGGUAACGCGUCUCCCUCCUAAGGAGUAGACAGCGAGUUCGAGUCCCGUACGGAACG [A42U U47A G51A], the yeast fitness was ≤ 0.5.
GUUCCGUUGGCGUAAUGGUAACGCGUCUCCCUCCUAAGGAGACGACUGCGGGUUCGUGUCCCAUACGGAACG [A43C A57U G63A] showed a yeast fitness of 0.556.
GUUCCGUUGGCGUAAUGGUAACGCGUCUCCCUCCUAAGGAGACGACUACGGGUUCGAGUCCCGUACGGACCG [A43C G48A A70C] showed a yeast fitness of 1.13.
In the case of GUUCCGUUGGCGUAAUGGUAACGCGUCUCCCUCCUAAGGAGACGAUUGCGGGUUCGAGUCCCCUAUGGAACG [A43C C46U G63C C66U], the yeast fitness is reported as 0.581.
GUUCCGUUGGCGUAAUGGUAACGCGUCUCCCUCCUAAGGAGACGACUGCGGGUUCGUGUCCGGUACGGAACG [A43C A57U C62G] gave a yeast fitness of 0.571.
In the case of GUUCCGUUGGCGUAAUGGUAACGCGUCUCCCUCCUAAGGAGACGACUGCGGGUUCGAGUGCCGUACAGAACG [A43C C60G G67A], the yeast fitness is reported as ≤ 0.5.
Work on GUUCCGUUGGCGUAAUGGUAACGCGUCUCCCUCCUAAGGAGUAGACUGCGGGUGCGAGUCCCGUACGGAACG [A42U U54G] yielded a yeast fitness of 0.605.
Variant GUUCCGUUGGCGUAAUGGUAACGCGUCUCCCUCCUAAGGAGUAGACUGCGGGUCCGAGUCCCGUACGGAACG [A42U U54C] has a yeast fitness of 0.897.
In the case of GUUCCGUUGGCGUAAUGGUAACGCGUCUCCCUCCUAAGGAGUAGACUGCAGGUUCGAGUGCCGCACGGAACG [A42U G50A C60G U64C], the yeast fitness is reported as ≤ 0.5.
GUUCCGUUGGCGUAAUGGUAACGCGUCUCCCUCCUAAGGAGACGACUGCAGGUUCGAGUCCCGUACGGAACG [A43C G50A] showed a yeast fitness of 0.803.
With GUUCCGUUGGCGUAAUGGUAACGCGUCUCCCUCCUAAGGAGACGACUGCCGGUUCGAGUCCCGUACGGAACG [A43C G50C] the yeast fitness was 0.593.
For GUUCCGUUGGCGUAAUGGUAACGCGUCUCCCUCCUAAGGAGACGACUGCGGGUUUGAGUCCCGUACCGAACG [A43C C55U G67C], the yeast fitness was 0.556.
GUUCCGUUGGCGUAAUGGUAACGCGUCUCCCUCCUAAGGAGUAGACUGCGGGUUCAAGUCCAGUACGGAACG [A42U G56A C62A] showed a yeast fitness of 0.586.
In the case of GUUCCGUUGGCGUAAUGGUAACGCGUCUCCCUCCUAAGGAGUAGACUGCGGGGUCGAGUCCCGUACGGAUCG [A42U U53G A70U], the yeast fitness is reported as ≤ 0.5.
For GUUCCGUUGGCGUAAUGGUAACGCGUCUCCCUCCUAAGGAGACGACUGCGGGUUCGACUCCCGUACGGAACG [A43C G58C], the yeast fitness was 1.03.
For GUUCCGUUGGCGUAAUGGUAACGCGUCUCCCUCCUAAGGAGUAGACUGCGGGUUCGAGUCCCGUACCGCACG [A42U G67C A69C], the yeast fitness was 0.573.
With GUUCCGUUGGCGUAAUGGUAACGCGUCUCCCUCCUAAGGAGUACACUGCGGGCUCGAGUCCCGUACGGAACG [A42U G44C U53C] the yeast fitness was ≤ 0.5.
Work on GUUCCGUUGGCGUAAUGGUAACGCGUCUCCCUCCUAAGGAGACGACCGCGGGUUCGAGUCCCGUACGGAACG [A43C U47C] yielded a yeast fitness of 1.07.
For GUUCCGUUGGCGUAAUGGUAACGCGUCUCCCUCCUAAGGAGACGACUGCGGGUUCGAGUCCCGUCCGGAACG [A43C A65C], the yeast fitness was 1.03.
GUUCCGUUGGCGUAAUGGUAACGCGUCUCCCUCCUAAGGAGACGACUGCGGGUUCGAGUCCCAUCCGGAACG [A43C G63A A65C] gave a yeast fitness of 0.701.
In the case of GUUCCGUUGGCGUAAUGGUAACGCGUCUCCCUCCUAAGGAGUAGACUGCGGGUUCGAGUCCCGUACUGAACG [A42U G67U], the yeast fitness is reported as 0.813.
GUUCCGUUGGCGUAAUGGUAACGCGUCUCCCUCCUAAGGAGUAGACUGCGGGUUCGAGUCCCGUACAGAACG [A42U G67A] showed a yeast fitness of 0.758.
For GUUCCGUUGGCGUAAUGGUAACGCGUCUCCCUCCUAAGGAGACGACUGCCGGUUCGAGUCCCGUACGGAUCG [A43C G50C A70U], the yeast fitness was 0.574.
For GUUCCGUUGGCGUAAUGGUAACGCGUCUCCCUCCUAAGGAGUAGACCGCGGGUUCGAGUCCCGUACGGAACG [A42U U47C], the yeast fitness was 0.939.
With GUUCCGUUGGCGUAAUGGUAACGCGUCUCCCUCCUAAGGAGUAGACAGCGGGUUCGAGUCCCGUACGGAACG [A42U U47A] the yeast fitness was 0.789.
With GUUCCGUUGGCGUAAUGGUAACGCGUCUCCCUCCUAAGGAGUAGACUACGGGUCCGAGUCCCGUACGGAACG [A42U G48A U54C] the yeast fitness was 0.696.
With GUUCCGUUGGCGUAAUGGUAACGCGUCUCCCUCCUAAGGAGUAGACUGCGGGUACGAAUCCCGUACGGAACG [A42U U54A G58A] the yeast fitness was ≤ 0.5.
In the case of GUUCCGUUGGCGUAAUGGUAACGCGUCUCCCUCCUAAGGAGUAGACUGCAGGUUCGAGUCCCCUACAGAACG [A42U G50A G63C G67A], the yeast fitness is reported as ≤ 0.5.
In the case of GUUCCGUUGGCGUAAUGGUAACGCGUCUCCCUCCUAAGGAGACGACUGUGGGUUGGAGUCUCGUACGGAACG [A43C C49U C55G C61U], the yeast fitness is reported as 0.556.
